Test results taken from ChEMBL document CHEMBL1127349, “6,7,8,9-Tetrahydro-N,N-di-n-propyl-3H-benzindol-8-amines. Derivatives as potent and orally active serotonin 5-HT1A receptor agonists” (J Med Chem, 1994).
Activity calls are given as the source filed them. The calls are words filed in the database; no cut-off is given here.

Legend:
[1] = species on record: Rattus norvegicus; experiment: The concentration yielding a half maximal decrease of the DOPA was determined in rat brain striatum.; type: functional
[2] = system: Rattus norvegicus; experiment: The concentration yielding a half maximal decrease of the DOPA was determined in rat brain hemispheres; Partial response at 50 umol/kg; type: functional, organism-based
Summary of the method: (§1)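 Reserpine-pretreated (5 mg/kg sc, 18 h) male Sprague-Dawley rats, 200–300 g; compounds in saline given sc. DOPA and 5-HTP in limbic system, striatum and hemispheres measured by HPLC with electrochemical detection. Dose–response curves of 4–6 doses (n = 4) per area, fitted to variable-slope sigmoid on log data to give ED50.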

[3] = target: T1, 5-hydroxytryptamine receptor 1A (Rattus norvegicus, UniProt P19327); experiment: Displacement of the radioligand [3H]8-OH-DPAT from 5-hydroxytryptamine 1A receptor
T1 sequence (P19327 whole entry): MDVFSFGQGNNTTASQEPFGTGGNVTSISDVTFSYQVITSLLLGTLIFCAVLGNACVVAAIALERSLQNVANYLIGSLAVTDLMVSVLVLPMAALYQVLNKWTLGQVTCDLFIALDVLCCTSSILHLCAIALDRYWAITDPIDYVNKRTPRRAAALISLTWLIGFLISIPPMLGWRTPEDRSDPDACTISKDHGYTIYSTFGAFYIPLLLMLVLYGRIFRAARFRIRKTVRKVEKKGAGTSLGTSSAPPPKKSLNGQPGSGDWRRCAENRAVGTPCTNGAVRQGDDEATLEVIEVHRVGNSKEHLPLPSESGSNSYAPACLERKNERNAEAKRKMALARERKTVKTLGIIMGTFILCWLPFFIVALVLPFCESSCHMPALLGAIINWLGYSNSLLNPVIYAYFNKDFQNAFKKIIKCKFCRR
Summary of the method: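 Rat whole brain minus brain stem and cerebellum, washed membranes in 50 mM Tris pH 8.0 with 120 mM NaCl, 4 mM CaCl2, 4 mM MgCl2, 10 μM pargyline. Nonspecific with 10 μM 5-HT. IC50 by semilog linear regression, Ki via Cheng–Prusoff; 3–7 experiments, triplicates.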

[4] = species on record: Rattus norvegicus; experiment: Log concentration to inhibit 5-HTP accumulation was determined in rat limbic system; type: functional; summary of the method: as §1
[5] = species on record: Rattus norvegicus; experiment: The concentration yielding a half maximal decrease of the 5-HTP was determined in rat brain striatum.; type: functional
[6] = species on record: Rattus norvegicus; experiment: Log concentration to inhibit DOPA accumulation was determined in rat brain striatum; type: functional; summary of the method: as §1
[7] = species on record: Rattus norvegicus; experiment: The concentration yielding a half maximal decrease of the DOPA was determined in rat limbic system.; type: functional
[8] = species on record: Rattus norvegicus; experiment: Log concentration to inhibit 5-HTP accumulation was determined in rat brain striatum; type: functional; summary of the method: as §1
[9] = species on record: Rattus norvegicus; experiment: The concentration yielding a half maximal decrease of the 5-HTP was determined in rat limbic system.; type: functional
[10] = species on record: Rattus norvegicus; experiment: The concentration yielding a half maximal decrease of the 5-HTP was determined in rat brain hemispheres.; type: functional
[11] = species on record: Rattus norvegicus; experiment: Log concentration to inhibit 5-HTP accumulation was determined in rat brain hemispheres; type: functional; summary of the method: as §1
[12] = species on record: Rattus norvegicus; experiment: Log concentration to inhibit DOPA accumulation was determined in rat limbic system; type: functional; summary of the method: as §1
[13] = target: D(2) dopamine receptor (Rattus norvegicus, UniProt P61169); experiment: Displacement of the radioligand [3H]spiperone from D2 receptor
Chain of D(2) dopamine receptor (P61169 whole entry): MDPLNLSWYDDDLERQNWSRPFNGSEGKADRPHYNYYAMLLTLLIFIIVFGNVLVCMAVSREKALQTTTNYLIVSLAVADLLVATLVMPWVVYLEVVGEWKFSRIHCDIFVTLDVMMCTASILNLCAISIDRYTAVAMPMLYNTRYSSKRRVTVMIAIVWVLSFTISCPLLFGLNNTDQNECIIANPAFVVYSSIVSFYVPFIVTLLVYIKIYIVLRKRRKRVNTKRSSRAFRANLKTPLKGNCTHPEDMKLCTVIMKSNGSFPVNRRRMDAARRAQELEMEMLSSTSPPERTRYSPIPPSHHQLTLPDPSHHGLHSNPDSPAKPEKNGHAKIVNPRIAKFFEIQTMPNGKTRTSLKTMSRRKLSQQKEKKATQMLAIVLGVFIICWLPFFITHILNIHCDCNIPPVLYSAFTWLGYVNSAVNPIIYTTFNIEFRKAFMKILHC
Summary of the method: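 Rat striatal membranes in 50 mM potassium phosphate buffer, incubated with 0.5 nM [3H]spiperone (3 mg tissue) 10 min at 37 °C. Nonspecific binding defined with 10 μM 6,7-ADTN. IC50 converted to Ki by Cheng–Prusoff; 3–7 experiments, each concentration in triplicate.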

[14] = system: Rattus norvegicus; experiment: The concentration yielding a half maximal decrease of the DOPA was determined in rat brain striatum; inactive at 45 umol/kg; type: functional, organism-based
[15] = system: Rattus norvegicus; experiment: The concentration yielding a half maximal decrease of the DOPA was determined in rat limbic system; inactive at 45 umol/kg; type: functional, organism-based
[16] = system: Rattus norvegicus; experiment: The concentration yielding a half maximal decrease of the DOPA was determined in rat brain hemispheres; inactive at 45 umol/kg; type: functional, organism-based; summary of the method: as §1
[17] = system: Rattus norvegicus; experiment: Motor activity was measured by motility testing on injecting the compound subcutaneously into rats at the dose of 0.02 umol/kg (1a) and 3.5 umol/kg (1b)
[18] = system: Rattus norvegicus; experiment: Motor activity was measured by motility testing on injecting the compound subcutaneously into rats at the dose of 12.5 umol/kg; type: functional
Summary of the method: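 Rats given reserpine 5 mg/kg sc 18 h beforehand, then test compound sc in neck (n = 4). Placed singly in photocell motility meters straight after dosing; counts recorded for 30 min, gross behaviour observed throughout. Value as counts/30 min with SEM.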

[19] = system: Rattus norvegicus; experiment: The concentration yielding a half maximal decrease of the 5-HTP was determined in rat brain striatum; inactive at 50 umol/kg; type: functional, organism-based; summary of the method: as §1
[20] = system: Rattus norvegicus; experiment: The concentration yielding a half maximal decrease of the DOPA was determined in rat brain hemispheres; inactive at 50 umol/kg; type: functional, organism-based; summary of the method: as §1
[21] = system: Rattus norvegicus; experiment: The concentration yielding a half maximal decrease of the 5-HTP was determined in rat limbic system; inactive at 50 umol/kg; type: functional, organism-based; summary of the method: as §1
[22] = system: Rattus norvegicus; experiment: The concentration yielding a half maximal decrease of the DOPA was determined in rat brain striatum; inactive at 50 umol/kg; type: functional, organism-based
[23] = system: Rattus norvegicus; experiment: The concentration yielding a half maximal decrease of the 5-HTP was determined in rat brain hemispheres; inactive at 50 umol/kg; type: functional, organism-based; summary of the method: as §1
[24] = system: Rattus norvegicus; experiment: The concentration yielding a half maximal decrease of the DOPA was determined in rat limbic system; inactive at 50 umol/kg; type: functional, organism-based
[25] = system: Rattus norvegicus; experiment: The concentration yielding a half maximal decrease of the DOPA was determined in rat brain striatum; Partial response 50 umol/kg; type: functional, organism-based
[26] = system: Rattus norvegicus; experiment: The concentration yielding a half maximal decrease of the DOPA was determined in rat brain hemispheres; Inactive at 50 umol/kg; type: functional, organism-based; summary of the method: as §1
[27] = system: Rattus norvegicus; experiment: The concentration yielding a half maximal decrease of the DOPA was determined in rat brain hemispheres; inactive at 12.5 umol/kg; type: functional, organism-based; summary of the method: as §1
[28] = species on record: Rattus norvegicus; experiment: The concentration yielding a half maximal decrease of the DOPA was determined in rat limbic system; type: functional
[29] = species on record: Rattus norvegicus; experiment: The concentration yielding a half maximal decrease of the 5-HTP was determined in rat brain hemispheres; type: functional; summary of the method: as §1
[30] = species on record: Rattus norvegicus; experiment: The concentration yielding a half maximal decrease of the 5-HTP was determined in rat limbic system; type: functional; summary of the method: as §1
[31] = species on record: Rattus norvegicus; experiment: The concentration yielding a half maximal decrease of the DOPA was determined in rat brain striatum; type: functional; summary of the method: as §1

CCCN(CCC)C1CCc2ccc3[nH]cc(Cl)c3c2C1 (configuration not stated)
ED50 [1]: 3.4 µmol/kg | ED50 [2]: Weak activity | Ki [3]: 12.6 nM | pED50 [4]: 5.86 | ED50 [5]: 1.7 µmol/kg | pED50 [6]: 5.47 | ED50 [7]: 3.7 µmol/kg | pED50 [8]: 5.78 | ED50 [9]: 1.4 µmol/kg | ED50 [10]: 1.4 µmol/kg | pED50 [11]: 5.85 | pED50 [12]: 5.43 | Ki [13]: 317 nM

CCCN(CCC)C1CCc2cccc(O)c2C1 (configuration not stated) [8-OH-DPAT]
ED50 [14]: inactive | ED50 [15]: inactive | ED50 [16]: inactive | Counts/30 min [17]: 66

CCCN(CCC)[C@H]1CCc2ccc3[nH]ccc3c2C1
Activity [18]: 29 Counts 30min-1

CCCN(CCC)C1CCc2ccc3c(C=O)c[nH]c3c2C1 (configuration not stated)
Ki [3]: 6720 nM | ED50 [19]: inactive | ED50 [20]: inactive | ED50 [21]: inactive | ED50 [22]: inactive | ED50 [23]: inactive | ED50 [24]: inactive | Counts/30 min [17]: 7 | Ki [13]: > 16000 nM

CCCN(CCC)C1CCc2ccc3[nH]cc(CC(F)(F)F)c3c2C1 (configuration not stated)
Activity [18]: 10 Counts 30min-1 | Ki [3]: 182 nM | ED50 [19]: inactive | ED50 [20]: inactive | ED50 [21]: inactive | ED50 [25]: Weak activity | ED50 [23]: inactive | ED50 [24]: inactive | Ki [13]: 796 nM

CCCN(CCC)[C@H]1CCc2ccc3[nH]cc(C#N)c3c2C1
ED50 [1]: 52 µmol/kg | Activity [18]: 300 Counts 30min-1 | Ki [3]: 2.9 nM | pED50 [4]: 7.93 | ED50 [5]: 0.089 µmol/kg | ED50 [26]: inactive | pED50 [6]: 4.29 | ED50 [7]: 42 µmol/kg | pED50 [8]: 7.05 | ED50 [9]: 0.12 µmol/kg | ED50 [10]: 0.15 µmol/kg | pED50 [11]: 6.81 | pED50 [12]: 4.37 | Ki [13]: 8020 nM

CCCN(CCC)C1CCc2ccc3[nH]ccc3c2C1 (configuration not stated)
Activity [18]: 177 Counts 30min-1

CCCN(CCC)C1CCc2ccc3[nH]cc(C=O)c3c2C1 (configuration not stated)
ED50 [27]: inactive | pED50 [4]: 6.95 | ED50 [28]: 0.3 µmol/kg | ED50 [29]: 0.13 µmol/kg | pED50 [6]: 5.48 | pED50 [8]: 7.18 | pED50 [11]: 6.88 | ED50 [30]: 0.11 µmol/kg | Counts/30 min [17]: 231 | pED50 [12]: 6.52 | ED50 [31]: 3.3 µmol/kg
